From ChEMBL document CHEMBL2176944, “2-(3-Oxo-1,3-diphenylpropyl)malonic acids as potent allosteric ligands of the PIF pocket of phosphoinositide-dependent kinase-1: development and prodrug concept” (J Med Chem, 2012)
Activity calls are given as the source filed them. No cut-off for these calls is given here.

What was measured:
[1] = target: T1, 3-phosphoinositide-dependent protein kinase 1 (Homo sapiens) (UniProt O15530); assay: Activation of PDK1 in IGF-I-stimulated HEK293 cells assessed as decrease of phosphorylation of S6K activation loop at 50 uM after 2 hrs by Western blot analysis; format: cell-based
T1 sequence (whole entry): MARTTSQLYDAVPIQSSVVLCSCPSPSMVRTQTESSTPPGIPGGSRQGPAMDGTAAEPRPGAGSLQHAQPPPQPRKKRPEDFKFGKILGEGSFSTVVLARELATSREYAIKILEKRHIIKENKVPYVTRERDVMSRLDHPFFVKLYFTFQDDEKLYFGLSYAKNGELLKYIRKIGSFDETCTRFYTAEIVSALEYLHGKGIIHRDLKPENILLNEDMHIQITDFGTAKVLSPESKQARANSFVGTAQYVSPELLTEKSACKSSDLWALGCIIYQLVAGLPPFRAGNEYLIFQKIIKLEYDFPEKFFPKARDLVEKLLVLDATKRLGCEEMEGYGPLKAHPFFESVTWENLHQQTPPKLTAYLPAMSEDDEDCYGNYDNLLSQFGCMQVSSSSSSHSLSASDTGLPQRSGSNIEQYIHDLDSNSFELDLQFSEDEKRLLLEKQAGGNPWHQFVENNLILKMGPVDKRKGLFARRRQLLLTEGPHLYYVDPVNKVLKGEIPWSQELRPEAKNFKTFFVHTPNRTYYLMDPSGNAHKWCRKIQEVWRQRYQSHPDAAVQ
Procedure, shortened: (§1)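 HEK293 cells in DMEM with 10% FBS were serum-starved 24 h, then given 50 μM compound or DMSO for 2 h and stimulated with IGF-I (10 ng/mL) for 20 min. For S6K and PKCζ, cells were first transiently transfected with GST-fusions of full-length S6K[T412E] and PKCζ (PEI). These proteins were pulled down on glutathione sepharose and immunoblotted for activation-loop phosphorylation (S6K Thr229, PKCζ Thr410), normalized to anti-GST. For PKB, untransfected cell lysates were immunoblotted with phospho-specific antibodies.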

[2] = Hydrolysis half life of the compound; format: physicochemical
Procedure, shortened: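 Chemical stability of the ester prodrug was measured in cell-free medium at 37 °C, giving the half-life of spontaneous hydrolysis.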

L6 [3] = assay: Cellular uptake in rat L6 cells at 20 uM after 5 mins by mass spectroscopy analysis; format: ADME, cell-based; settings: l6, 5 min
Procedure, shortened: (§2)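 Confluent rat L6 cells in serum-free DMEM were exposed to 20 μM ester prodrug for 5–90 min. Cells were then washed with cold PBS, trypsinized and counted. Carbamazepine was added as internal standard, and samples were acidified with HCl and extracted with ethyl acetate. Prodrug and free dicarboxylic acid were quantified by HPLC-MS/MS on a C18 column with TFA-containing gradients. DMSO-treated cells served as control.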

L6 [4] = assay: Prodrug conversion in rat L6 cells assessed as production of 2-(3-Oxo-1-phenyl-3-(4-(trifluoromethyl)phenyl)propyl)malonic acid level in cytoplasm at 20 uM […] by mass spectroscopy analysis relative to control; format: ADME, cell-based; settings: l6, 20 µM
L6 [5] = assay: Prodrug conversion in rat L6 cells assessed as reduction half life of prodrug at 20 uM […] by mass spectroscopy analysis; format: ADME, cell-based; settings: l6, 20 µM
L6 [6] = assay: Prodrug conversion in rat L6 cells assessed as prodrug degradation at 20 uM after 1 hr by mass spectroscopy analysis; format: ADME, cell-based; settings: l6, 1 h
[7] = target: T1, 3-phosphoinositide-dependent protein kinase 1 (Homo sapiens); assay: Activation of PDK1 in IGF-I-stimulated HEK293 cells assessed as decrease of phosphorylation of PKB T-loop at 50 uM after 2 hrs by Western blot analysis; format: cell-based; procedure, shortened: as §1
L6 [8] = assay: Prodrug conversion in rat L6 cells assessed as production of 2-(3-Oxo-1-phenyl-3-(4-(trifluoromethyl)phenyl)propyl)malonic acid level at 20 uM after 1 hr by mass spectroscopy analysis; format: ADME, cell-based; settings: l6, 1 h; procedure, shortened: as §2
[9] = target: T1, 3-phosphoinositide-dependent protein kinase 1 (Homo sapiens); assay: Activation of PDK1 in IGF-I-stimulated HEK293 cells assessed as decrease of phosphorylation of PKCzeta at Thr410 at 50 uM after 2 hrs by Western blot analysis; format: cell-based; procedure, shortened: as §1
L6 [10] = assay: Prodrug conversion in rat L6 cells assessed as production of 2-(3-Oxo-1-phenyl-3-(4-(trifluoromethyl)phenyl)propyl)malonic acid level in cytoplasm at 20 uM […] by HPLC analysis; format: ADME, cell-based; settings: l6, 20 µM

Activity [1]: Active
half-life [2]: 288 min
Drug uptake (L6 [3]): Active
fold change (FC) (L6 [4]): 67
t1/2 (L6 [5]): 4.3 min
Drug metabolism (L6 [6]): > 90%
Activity [7]: inactive
Drug metabolism (L6 [8]): 80 µM
Activity [9]: inactive
Drug metabolism (L6 [10]): Active
Compound: CC(=O)OCOC(=O)C(C(=O)OCOC(C)=O)C(CC(=O)c1ccc(C(F)(F)F)cc1)c1ccccc1 (stereo not given)
